Sampled rows, rich in hits. Any-hit rate of the full collection: about 2.3%.
Myeloid diff MLP: promotes myeloid progenitor differentiation; calls only at 10 µM; actives 1% (n = 360,000); ER-HoxA9 myeloid progenitors, lysozyme-GFP differentiation, flow cytometry;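 active = normalized GFP-positive differentiation at or above the plate's own cutoff, the solvent-only control mean plus 3 SD; inconclusive = no clear call, values can overlap the other calls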;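 note: cells exposed to compound for four days before flow analysis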
HNF4A DNA FP: change in binding of human HNF4 alpha to DNA. activity change, % at 10 µM. actives 0.3% (n = 360,000). HNF4a-FITC DNA binding, fluorescence polarization, 1 h. AID 1224865; in the data active = activity change above about 30%, passing the limit was not always enough
Target sequence (P41235 whole entry, looked up): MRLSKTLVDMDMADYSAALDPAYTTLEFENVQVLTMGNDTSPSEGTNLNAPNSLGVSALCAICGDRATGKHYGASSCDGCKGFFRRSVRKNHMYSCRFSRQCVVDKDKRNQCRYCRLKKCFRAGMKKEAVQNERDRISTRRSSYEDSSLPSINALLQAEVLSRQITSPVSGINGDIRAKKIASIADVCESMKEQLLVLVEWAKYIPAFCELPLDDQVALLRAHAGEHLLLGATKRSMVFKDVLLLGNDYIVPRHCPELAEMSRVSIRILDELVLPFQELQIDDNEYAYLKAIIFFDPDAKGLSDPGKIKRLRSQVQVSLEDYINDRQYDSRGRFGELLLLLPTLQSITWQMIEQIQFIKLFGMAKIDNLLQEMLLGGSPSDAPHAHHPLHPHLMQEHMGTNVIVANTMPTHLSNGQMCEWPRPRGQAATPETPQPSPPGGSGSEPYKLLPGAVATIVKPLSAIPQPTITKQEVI
TPT1 inh: blocks Candida albicans tRNA 2'-phosphotransferase; actives 0.81% (n = 300,000); inhibition, % at 5 µM; recombinant caTPT1, FP RNA substrate dephosphorylation;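 active = inhibition above the mean of all tested compounds plus 3 SD, set per screening campaign, cut at about 24% in these data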;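 note: plate controls were DMSO alone for no effect and ferristatin control at 100 nM for full effect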
CSN deneddyl inh: blocks human CSN-mediated cullin deneddylation | Q92905 | Purified CSN, SCF-Nedd8-OG deneddylation, fluorescence polarization | inhibition, % at 12.5 µM | actives 0.38% (n = 360,000) | AID 651999;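 active = pattern-corrected inhibition above about 35%, with an unprinted fluorescence ratio check between 0.5 and 1.5, limit read from the data, passing the limit was not always enough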;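 note: 0% = enzyme with substrate and 100% = substrate without enzyme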
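Test system: purified human Csn5 enzyme expressed in HEK293T cells. Amount: 0.24 nM enzyme. Reagent: SCFSkp2-Nedd8OG substrate at 10 nM final. Schedule: 90 min incubation of compound, enzyme and substrate at room temperature. Detection: fluorescence polarization. Read-out: % inhibition of substrate cleavage by Csn5.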
Rpn11 block: blocks the human proteasome subunit Rpn11; O00487; actives 0.59% (n = 360,000); inhibition, % at 20 µM; human 26S proteasome, Ub4-pepOG fluorescence polarization; 20S core pre-blocked with epoxomicin;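 active = inhibition at 20 µM, scaled to each plate's controls, above about 33%, limit read from the data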
The depositor's hits bear a star; i = inactive; ? = inconclusive; . = not tested or not shown; + = active, no number.

SMILES	Myeloid diff MLP	HNF4A DNA FP	TPT1 inh	CSN deneddyl inh	Rpn11 block
COc1cc(/C=C/C(=O)c2ccc3c(c2)OCCO3)cc(Br)c1OCC(=O)N(C)C	+	-3	10	17	21
OCC1OCOC2C(CO)OCOC12 (stereo unspecified)	i	-1	.	4	2
CN1CCN(C(=O)CN(C2CCCCC2)S(=O)(=O)c2ccccc2)CC1	.	-2	.	-1	6
O=C(NC1CCCCC1)N1CCNCC1	i	0	.	1	-3
C=CCc1cccc2ccc(=O)oc12	+	-3	-1	4	-4
COc1ccc(/C=C2\SC(=S)N(CC(=O)N3CCN(C)CC3)C2=O)cc1	i	1	2	2	-7
COc1ccc(S(=O)(=O)Cc2ccccc2)cc1N	+	1	-4	-2	5
CCn1c(Cc2cccs2)nnc1SCC(=O)NC1CC1	+	-2	-1	3	-2
CCOC(=O)N(C)c1c(CC)nc2c(OCc3ccccc3)cccn12	i	-1	.	-2	-1
NNC(=O)c1ccc(Cn2cc(Br)c(N)n2)cc1	+	-2	-3	-4	4
CCOC(=O)[C@]12CCC=C1N(Cc1ccccc1)C(=O)[C@H](CC(=O)NCc1cccc(C(F)(F)F)c1)C2	i	-2	.	2	.
Oc1ccccc1-c1nnc(COc2ccc(Cl)cc2Cl)o1	+	-2	-5	-8	-1
Cc1ccc(OCC(=O)Nc2ccc3c(c2)nc2n3CCOC2)cc1	i	4	-5	4	2
NC(N)=NN=C1c2ccccc2-c2ccccc21	+	-1	0	-5	-52
COc1nnc(-c2ccc(N3CCCCC3)c(N)c2)c2ccccc12	i	5	-2	110*	7
CN(C)C(=O)c1ccc(Oc2ccc(C(=O)N(C)C)cc2)cc1	i	37*	-4	3	-5
CC(=O)c1ccc(NC(=O)c2ccc3nc(-c4ccco4)c(-c4ccco4)nc3c2)cc1	i	-48	6	84	34
COc1cccc2sc3ccc(NCCC4CCCN4C)cc3c(=O)c12 (stereo unspecified)	i	-13	-8	-8	-12
Cc1ccc(OCC(=O)NCCNC(=O)c2ccccn2)cc1	i	2	-2	4	4
Cc1cc(C)cc(NC(=O)/C=C/c2ccc([N+](=O)[O-])s2)c1	?	20	8	-10	-2
Cc1ccc(S(=O)(=O)N2CCN(C(=O)COC(=O)COc3cccc(C(F)(F)F)c3)CC2)c(C)c1	i	3	.	0	-6
Cc1ccc(NC(=S)NCC23C=CC(O2)C2C(=O)N(c4ccc(C)cc4)C(=O)C23)cc1 (stereo unspecified)	i	0	2	2	1
Fc1ccc(-n2c(-c3ccco3)nc3nc4ccccc4nc32)cc1	+	6	1	11	.
COc1ccccc1OCc1nnc(SCC(=O)N2CCCC2)o1	i	0	-5	2	0
CCCN(S(=O)(=O)c1ccccc1F)S(=O)(=O)c1ccccc1Br	?	1	2	1	11
Cn1c2c(c(=O)n(C)c1=O)C(C(F)(F)F)(C(F)(F)F)N=C(CCC1CCCCC1)N2	i	-2	1	54*	-1
O=C(CC1C(=O)NCCN1C(=O)Nc1ccccc1)Nc1cccc(Cl)c1 (stereo unspecified)	i	2	0	2	0
CCOc1ccc(C(=O)Nc2ccc(N3CCN(C(=O)c4ccco4)CC3)cc2)cc1Br	i	0	.	44*	4
COc1ccc(C(C)NCCC(c2ccc(OC(C)C)cc2)c2ccccc2OC)cc1 (stereo unspecified)	+	1	.	-2	-5
